The source made the active and inactive calls. The calls are words filed in the database; no cut-off is given here.

The target of assay [1] is Ras GTPase-activating-like protein IQGAP1 (Homo sapiens) (UniProt P46940). Nature of the assay: Binding affinity to IQGAP1 in human NCI-H23 cells at 1 uM by mass spectrometry based pull down assay. The class given is cell-based.
In assay [2] the target is Clustered mitochondria protein homolog (Homo sapiens) (UniProt O75153). Put plainly: Binding affinity to CLUH in human NCI-H23 cells at 1 uM by mass spectrometry based pull down assay. Type of assay: cell-based.
Sequence of Clustered mitochondria protein homolog (Homo sapiens) (O75153 whole entry): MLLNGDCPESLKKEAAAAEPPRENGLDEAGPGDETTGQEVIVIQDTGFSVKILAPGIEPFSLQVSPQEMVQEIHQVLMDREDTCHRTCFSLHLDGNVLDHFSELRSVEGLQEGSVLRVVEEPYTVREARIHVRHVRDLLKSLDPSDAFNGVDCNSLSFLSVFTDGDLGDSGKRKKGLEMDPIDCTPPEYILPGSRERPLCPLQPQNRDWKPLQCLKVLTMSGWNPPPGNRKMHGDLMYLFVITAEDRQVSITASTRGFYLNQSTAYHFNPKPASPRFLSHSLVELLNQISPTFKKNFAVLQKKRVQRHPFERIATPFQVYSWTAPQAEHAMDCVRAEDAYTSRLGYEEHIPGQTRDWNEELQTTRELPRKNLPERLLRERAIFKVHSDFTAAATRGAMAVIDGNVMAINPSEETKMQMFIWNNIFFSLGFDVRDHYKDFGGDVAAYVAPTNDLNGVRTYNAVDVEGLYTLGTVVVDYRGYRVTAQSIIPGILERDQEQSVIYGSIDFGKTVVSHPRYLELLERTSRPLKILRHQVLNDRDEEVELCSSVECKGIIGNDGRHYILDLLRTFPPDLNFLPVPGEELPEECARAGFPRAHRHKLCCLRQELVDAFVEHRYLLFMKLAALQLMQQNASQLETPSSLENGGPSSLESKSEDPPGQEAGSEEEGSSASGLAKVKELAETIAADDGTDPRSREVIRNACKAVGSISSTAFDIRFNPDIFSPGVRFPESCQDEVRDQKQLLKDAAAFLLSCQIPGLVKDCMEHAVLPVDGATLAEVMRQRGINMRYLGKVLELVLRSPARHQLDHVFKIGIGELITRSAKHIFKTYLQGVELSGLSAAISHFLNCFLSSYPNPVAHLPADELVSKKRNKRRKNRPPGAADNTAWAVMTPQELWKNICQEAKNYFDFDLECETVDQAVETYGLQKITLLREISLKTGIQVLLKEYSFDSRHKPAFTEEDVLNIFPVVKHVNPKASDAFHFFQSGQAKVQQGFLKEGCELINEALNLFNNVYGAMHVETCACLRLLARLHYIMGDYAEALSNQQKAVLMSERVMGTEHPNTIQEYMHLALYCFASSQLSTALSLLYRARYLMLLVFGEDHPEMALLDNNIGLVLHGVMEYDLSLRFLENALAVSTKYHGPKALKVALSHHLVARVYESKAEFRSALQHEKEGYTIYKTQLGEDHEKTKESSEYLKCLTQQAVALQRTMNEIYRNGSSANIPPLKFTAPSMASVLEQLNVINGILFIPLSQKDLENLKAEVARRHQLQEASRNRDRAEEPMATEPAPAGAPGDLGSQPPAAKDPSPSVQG
Assay [3] has as its target B-cell receptor-associated protein 31 (Homo sapiens) (UniProt P51572). Put plainly: Binding affinity to BCAP31 in human NCI-H23 cells at 1 uM by mass spectrometry based pull down assay. The class given is cell-based.
Assay [4] addresses N-acetyl-D-glucosamine kinase (Homo sapiens) (UniProt Q9UJ70). Nature of the assay: Binding affinity to NAGK in human NCI-H23 cells at 1 uM by mass spectrometry based pull down assay. The class given is cell-based.
For assay [5], the target named is Acidic leucine-rich nuclear phosphoprotein 32 family member A (Homo sapiens) (UniProt P39687). Put plainly: Binding affinity to ANP32A in human NCI-H23 cells at 1 uM by mass spectrometry based pull down assay. The class given is cell-based.
The target of assay [6] is Apoptosis-inducing factor 1, mitochondrial (Homo sapiens) (UniProt O95831). Put plainly: Binding affinity to AIFM1 in human NCI-H23 cells at 1 uM by mass spectrometry based pull down assay. The class given is cell-based. In short, it runs like this:
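NCI-H23 or NCI-H358 cells were grown and lysed. Lysates were incubated overnight at 4 °C with 1 μM biotinylated covalent probe or DMSO, then pulled down on streptavidin beads. Proteins were run on polyacrylamide gels and stained with Coomassie. Bands were excised, digested and identified by mass spectrometry.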

The target in assay [7] is Reticulon-4 (Homo sapiens) (UniProt Q9NQC3). Put plainly: Binding affinity to RTN4 in human NCI-H23 cells at 1 uM by mass spectrometry based pull down assay. The class given is cell-based.
Assay [8] deals with T1, Dual specificity mitogen-activated protein kinase kinase 7 (Homo sapiens) (UniProt O14733).
T1 sequence (whole entry): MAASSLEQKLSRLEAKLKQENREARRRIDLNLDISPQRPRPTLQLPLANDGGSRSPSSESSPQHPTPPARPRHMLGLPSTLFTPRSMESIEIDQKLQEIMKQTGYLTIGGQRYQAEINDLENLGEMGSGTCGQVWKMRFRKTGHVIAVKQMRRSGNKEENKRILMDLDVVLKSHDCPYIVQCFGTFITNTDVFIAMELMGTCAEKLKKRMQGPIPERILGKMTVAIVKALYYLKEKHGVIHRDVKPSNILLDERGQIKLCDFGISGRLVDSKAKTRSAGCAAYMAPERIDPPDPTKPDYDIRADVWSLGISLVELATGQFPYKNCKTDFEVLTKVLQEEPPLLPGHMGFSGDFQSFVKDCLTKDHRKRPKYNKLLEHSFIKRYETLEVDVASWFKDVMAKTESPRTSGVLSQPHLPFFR
Nature of the assay: Binding affinity to MAP2K7 in human NCI-H23 cells at 1 uM by mass spectrometry based pull down assay. The class given is cell-based.

The target of assay [9] is Mitogen-activated protein kinase 3 (Homo sapiens) (UniProt P27361). Put plainly: Binding affinity to MAPK3 in human NCI-H23 cells at 1 uM by mass spectrometry based pull down assay. The class given is cell-based.
The target of assay [10] is Aldehyde dehydrogenase family 3 member A2 (Homo sapiens) (UniProt P51648). Put plainly: Binding affinity to ALDH3A2 in human NCI-H358 cells at 1 uM by mass spectrometry based pull down assay. Type of assay: cell-based.
In assay [11] the target is Acylamino-acid-releasing enzyme (Homo sapiens) (UniProt P13798). Nature of the assay: Binding affinity to APEH in human NCI-H358 cells at 1 uM by mass spectrometry based pull down assay. Type of assay: cell-based.
In assay [12] the target is Aurora kinase B (Homo sapiens) (UniProt Q96GD4). Put plainly: Binding affinity to AURKB in human NCI-H358 cells at 1 uM by mass spectrometry based pull down assay. Type of assay: cell-based.
Assay [13] concerns the target Inosine-5'-monophosphate dehydrogenase 2 (Homo sapiens) (UniProt P12268). Nature of the assay: Binding affinity to IMPDH2 in human NCI-H358 cells at 1 uM by mass spectrometry based pull down assay. The class given is cell-based.
Assay [14] has as its target Mitogen-activated protein kinase 1 (Homo sapiens) (UniProt P28482). Put plainly: Binding affinity to MAPK1 in human NCI-H358 cells at 1 uM by mass spectrometry based pull down assay. The class given is cell-based.
The target in assay [15] is Isoleucine--tRNA ligase, cytoplasmic (Homo sapiens) (UniProt P41252). Nature of the assay: Binding affinity to IARS in human NCI-H358 cells at 1 uM by mass spectrometry based pull down assay. Type of assay: cell-based.
Sequence of Isoleucine--tRNA ligase, cytoplasmic (Homo sapiens) (P41252 whole entry): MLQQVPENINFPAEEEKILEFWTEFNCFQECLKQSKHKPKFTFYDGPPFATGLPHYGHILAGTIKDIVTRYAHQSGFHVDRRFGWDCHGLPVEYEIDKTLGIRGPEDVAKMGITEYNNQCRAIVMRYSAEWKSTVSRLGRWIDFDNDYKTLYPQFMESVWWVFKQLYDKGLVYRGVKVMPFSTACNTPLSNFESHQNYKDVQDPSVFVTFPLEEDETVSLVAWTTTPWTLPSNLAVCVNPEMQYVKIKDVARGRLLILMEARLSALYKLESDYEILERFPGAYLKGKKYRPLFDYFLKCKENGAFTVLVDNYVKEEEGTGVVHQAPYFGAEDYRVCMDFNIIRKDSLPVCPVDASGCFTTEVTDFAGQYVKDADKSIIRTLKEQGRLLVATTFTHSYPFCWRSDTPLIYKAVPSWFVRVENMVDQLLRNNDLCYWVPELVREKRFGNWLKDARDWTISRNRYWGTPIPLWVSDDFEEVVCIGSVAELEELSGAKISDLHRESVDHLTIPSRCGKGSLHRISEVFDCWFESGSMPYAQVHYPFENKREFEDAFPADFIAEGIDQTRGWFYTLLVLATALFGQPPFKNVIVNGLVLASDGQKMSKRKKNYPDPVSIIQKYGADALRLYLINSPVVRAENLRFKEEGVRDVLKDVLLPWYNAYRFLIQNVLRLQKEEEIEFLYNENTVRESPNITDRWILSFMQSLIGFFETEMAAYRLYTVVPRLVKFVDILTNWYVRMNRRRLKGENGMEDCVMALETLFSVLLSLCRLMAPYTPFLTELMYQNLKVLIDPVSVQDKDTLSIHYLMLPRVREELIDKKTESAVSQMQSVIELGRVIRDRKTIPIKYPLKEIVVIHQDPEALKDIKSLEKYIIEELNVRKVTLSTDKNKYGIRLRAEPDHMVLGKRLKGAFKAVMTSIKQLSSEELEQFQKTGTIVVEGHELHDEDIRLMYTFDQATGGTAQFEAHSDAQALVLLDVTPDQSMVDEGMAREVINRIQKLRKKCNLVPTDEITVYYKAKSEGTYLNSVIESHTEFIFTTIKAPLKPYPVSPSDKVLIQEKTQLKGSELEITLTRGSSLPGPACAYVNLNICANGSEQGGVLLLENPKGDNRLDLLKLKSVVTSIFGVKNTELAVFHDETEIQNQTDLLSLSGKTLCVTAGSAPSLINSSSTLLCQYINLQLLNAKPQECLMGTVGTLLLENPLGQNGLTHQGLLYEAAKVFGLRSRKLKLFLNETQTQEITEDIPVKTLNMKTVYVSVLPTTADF
For assay [16], the target named is Mitogen-activated protein kinase 13 (Homo sapiens) (UniProt O15264). Put plainly: Inhibition of p38d in human SKCO1 cells at 1 uM after 4 hrs using biotin labeled DLKPGNLAVNEDCELK probe by mass-spectrometric analysis relative to control. The class given is cell-based.
Sequence of Mitogen-activated protein kinase 13 (Homo sapiens) (O15264 whole entry, the tested form may be a part): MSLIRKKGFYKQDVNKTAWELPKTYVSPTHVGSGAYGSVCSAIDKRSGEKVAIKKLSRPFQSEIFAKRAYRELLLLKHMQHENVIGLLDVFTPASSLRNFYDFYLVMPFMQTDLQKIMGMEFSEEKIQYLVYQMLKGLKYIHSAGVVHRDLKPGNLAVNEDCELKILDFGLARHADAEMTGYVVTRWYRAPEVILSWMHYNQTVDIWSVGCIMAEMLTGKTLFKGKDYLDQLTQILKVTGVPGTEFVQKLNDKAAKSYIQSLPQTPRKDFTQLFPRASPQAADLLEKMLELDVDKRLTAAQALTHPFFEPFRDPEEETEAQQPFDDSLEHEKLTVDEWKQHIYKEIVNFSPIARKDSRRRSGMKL
For assay [17], the target named is Mast/stem cell growth factor receptor Kit (Homo sapiens) (UniProt P10721). Nature of the assay: Inhibition of human KIT (571 to 952 residues) expressed in bacterial expression system assessed as enzyme activity at 10 uM by KINOMEScan assay relative to control. Also on record: scale not given: the % may be the effect or the level left. In short, it runs like this:
(§1)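 In vitro ATP-site competition binding assay across a panel of 456 kinases, with compound tested at 1 and 10 μM.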

The target of assay [18] is T2, Serine/threonine-protein kinase D2 (Homo sapiens) (UniProt Q9BZL6).
T2 sequence (whole entry): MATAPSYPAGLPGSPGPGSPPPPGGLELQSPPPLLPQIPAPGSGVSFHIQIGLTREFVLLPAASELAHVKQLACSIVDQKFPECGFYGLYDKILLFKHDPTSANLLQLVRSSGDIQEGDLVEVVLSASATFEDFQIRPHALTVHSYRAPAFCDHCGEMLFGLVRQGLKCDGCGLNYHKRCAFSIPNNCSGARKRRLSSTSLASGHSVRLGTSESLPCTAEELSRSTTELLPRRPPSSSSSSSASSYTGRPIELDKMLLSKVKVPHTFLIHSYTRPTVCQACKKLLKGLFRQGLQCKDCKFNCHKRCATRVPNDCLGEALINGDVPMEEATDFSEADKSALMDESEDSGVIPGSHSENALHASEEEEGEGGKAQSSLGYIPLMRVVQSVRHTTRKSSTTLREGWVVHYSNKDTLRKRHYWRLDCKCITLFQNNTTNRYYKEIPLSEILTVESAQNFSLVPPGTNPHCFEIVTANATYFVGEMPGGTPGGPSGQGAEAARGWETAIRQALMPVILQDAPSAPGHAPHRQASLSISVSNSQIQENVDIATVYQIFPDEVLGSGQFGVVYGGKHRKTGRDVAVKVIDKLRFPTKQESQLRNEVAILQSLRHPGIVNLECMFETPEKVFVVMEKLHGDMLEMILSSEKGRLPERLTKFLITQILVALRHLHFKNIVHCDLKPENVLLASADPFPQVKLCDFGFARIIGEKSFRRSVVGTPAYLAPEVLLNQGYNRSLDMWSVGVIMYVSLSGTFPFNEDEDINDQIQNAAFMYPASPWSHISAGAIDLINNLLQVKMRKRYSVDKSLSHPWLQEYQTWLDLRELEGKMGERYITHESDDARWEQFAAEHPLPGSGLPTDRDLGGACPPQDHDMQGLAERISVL
Nature of the assay: Inhibition of human PRKD2 (519 to 838 residues) expressed in bacterial expression system assessed as enzyme activity at 10 uM by KINOMEScan assay relative to control. The arrangement: scale not given: the % may be the effect or the level left. In short, it runs like this: as §1

Sequence of Mast/stem cell growth factor receptor Kit (Homo sapiens) (P10721 whole entry, the tested form may be a part): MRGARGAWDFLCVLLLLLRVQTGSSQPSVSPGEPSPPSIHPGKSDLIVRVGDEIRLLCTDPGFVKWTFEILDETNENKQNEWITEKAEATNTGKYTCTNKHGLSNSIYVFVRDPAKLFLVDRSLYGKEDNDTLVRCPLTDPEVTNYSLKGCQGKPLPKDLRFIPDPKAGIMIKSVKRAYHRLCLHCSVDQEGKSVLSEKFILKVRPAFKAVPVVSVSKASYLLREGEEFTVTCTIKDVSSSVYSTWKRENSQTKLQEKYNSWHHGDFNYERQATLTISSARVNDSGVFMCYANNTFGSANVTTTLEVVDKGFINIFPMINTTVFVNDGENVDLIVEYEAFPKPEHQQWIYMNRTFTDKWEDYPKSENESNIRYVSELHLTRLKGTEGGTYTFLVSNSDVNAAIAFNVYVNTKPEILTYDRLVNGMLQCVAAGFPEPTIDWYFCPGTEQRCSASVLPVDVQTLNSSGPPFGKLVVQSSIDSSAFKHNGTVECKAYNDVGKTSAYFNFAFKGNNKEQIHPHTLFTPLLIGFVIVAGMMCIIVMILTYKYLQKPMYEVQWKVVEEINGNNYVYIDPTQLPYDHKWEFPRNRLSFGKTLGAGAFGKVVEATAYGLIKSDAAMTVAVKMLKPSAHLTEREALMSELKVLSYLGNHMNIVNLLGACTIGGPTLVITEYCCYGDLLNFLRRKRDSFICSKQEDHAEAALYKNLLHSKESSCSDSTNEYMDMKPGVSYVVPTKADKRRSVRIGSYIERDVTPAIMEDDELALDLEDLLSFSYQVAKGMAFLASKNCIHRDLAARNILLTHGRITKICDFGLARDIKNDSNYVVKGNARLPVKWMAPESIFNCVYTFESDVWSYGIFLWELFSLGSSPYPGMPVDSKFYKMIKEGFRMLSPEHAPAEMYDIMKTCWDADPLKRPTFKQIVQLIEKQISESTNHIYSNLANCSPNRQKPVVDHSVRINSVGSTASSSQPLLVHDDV
Sequence of Inosine-5'-monophosphate dehydrogenase 2 (Homo sapiens) (P12268 2-514 limits assumed): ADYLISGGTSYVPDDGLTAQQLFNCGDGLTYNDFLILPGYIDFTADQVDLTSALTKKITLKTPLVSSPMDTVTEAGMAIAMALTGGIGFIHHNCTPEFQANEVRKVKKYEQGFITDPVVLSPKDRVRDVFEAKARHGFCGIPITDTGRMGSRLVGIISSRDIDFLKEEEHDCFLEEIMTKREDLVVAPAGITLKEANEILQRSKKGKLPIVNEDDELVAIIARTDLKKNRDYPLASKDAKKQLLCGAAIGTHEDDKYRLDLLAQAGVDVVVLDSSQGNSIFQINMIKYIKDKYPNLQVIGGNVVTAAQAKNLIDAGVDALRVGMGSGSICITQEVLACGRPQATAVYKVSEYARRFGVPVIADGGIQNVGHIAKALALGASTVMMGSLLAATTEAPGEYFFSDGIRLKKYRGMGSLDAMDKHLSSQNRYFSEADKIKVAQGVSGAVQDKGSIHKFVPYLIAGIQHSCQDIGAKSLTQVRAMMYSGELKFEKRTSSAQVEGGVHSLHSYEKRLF
Sequence of N-acetyl-D-glucosamine kinase (Homo sapiens) (Q9UJ70 whole entry): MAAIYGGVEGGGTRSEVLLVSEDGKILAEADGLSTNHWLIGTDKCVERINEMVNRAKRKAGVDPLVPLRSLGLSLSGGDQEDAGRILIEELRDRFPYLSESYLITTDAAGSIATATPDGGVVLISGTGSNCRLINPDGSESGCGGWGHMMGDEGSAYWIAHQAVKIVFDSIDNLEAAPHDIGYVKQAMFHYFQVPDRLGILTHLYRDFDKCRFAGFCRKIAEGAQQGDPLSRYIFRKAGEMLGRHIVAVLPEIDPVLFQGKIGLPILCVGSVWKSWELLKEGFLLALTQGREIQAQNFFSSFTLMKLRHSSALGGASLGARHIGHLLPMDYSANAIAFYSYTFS
Sequence of B-cell receptor-associated protein 31 (Homo sapiens) (P51572 whole entry): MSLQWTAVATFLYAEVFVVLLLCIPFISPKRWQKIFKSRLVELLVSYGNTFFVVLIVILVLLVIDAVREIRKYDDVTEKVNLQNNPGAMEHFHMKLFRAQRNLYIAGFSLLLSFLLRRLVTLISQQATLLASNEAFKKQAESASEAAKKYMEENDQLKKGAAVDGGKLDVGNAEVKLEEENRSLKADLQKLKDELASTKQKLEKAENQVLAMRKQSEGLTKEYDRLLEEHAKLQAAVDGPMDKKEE

For the compound `C=CC(=O)Nc1ccccc1Nc1nc(Nc2ccc(N3CCN(CCOCCOCCOCCNC(=O)CCCC[C@@H]4SC[C@@H]5NC(=O)N[C@@H]54)CC3)cc2)ncc1Cl`, the result in [1], in assay [2], in assay [3], in assay [4], in assay [5] and in assay [6] was Active. In addition, the result in assay [7], in assay [8], in assay [9], in assay [10], in assay [11] and in assay [12] was Active. For the same compound, the result in assay [13], in assay [14] and in [15] was Active.
With `C=CC(=O)Nc1ccccc1Nc1nc(Nc2ccc(N3CCN(C)CC3)cc2)ncc1Cl`, the inhibition in assay [16] was -8.5%.
For `COc1cc(O)c2c(c1)/C=C/C[C@H](O)[C@H](O)C(=O)/C=C\C[C@H](C)OC2=O`, the Activity in [17] was 0.6%; in [18], 2.5%.

The record behind these values is ChEMBL document CHEMBL4118021, “Studies of TAK1-centered polypharmacology with novel covalent TAK1 inhibitors” (Bioorg Med Chem, 2017).
